# Results taken from ChEMBL document CHEMBL1122619, “Synthesis and antiarrhythmic and parasympatholytic properties of substituted phenols. 2. Amides” (J Med Chem, 1984).
# Activity calls are given as the source filed them. The rule behind the calls is not given here.
# Experiments:
# [1] = species: Cavia porcellus; experiment: Parasympatholytic activity was assessed from the ability to inhibit electrically stimulated contraction of isolated guinea pig ileum at 4 mg/L of base; format: functional
# Method in brief: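 Electrically stimulated isolated guinea pig ileum, in which tension arises from stimulated acetylcholine release from postganglionic parasympathetic nerve terminals. After about 60 min equilibration, contractile tension was measured just before and during the steady-state response to test drug at 4 mg/L, calculated as free base.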
# [2] = system: Canis familiaris; experiment: Compound was evaluated for ouabain-induced arrhythmia in anesthetized adult male mongrel dogs. Both ouabain and compound are administered intravenously; NA means not effective; format: functional, organism-based; details: Canis lupus familiaris
# Method in brief: (§1)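 Adult male mongrel dogs (10–17 kg) anesthetized with pentobarbital (30 mg/kg iv) and intubated with spontaneous respiration. ECG lead II recorded. Ouabain given iv as boluses: 40 μg/kg, then 20 μg/kg at 30 min, then 10 μg/kg every 15 min until a stable ventricular arrhythmia (>95% ectopic ventricular complexes). Test drug given iv, doses calculated as free base.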
# [3] = system: Canis familiaris; experiment: Evaluated for ouabain-induced arrhythmia in anesthetized adult male mongrel dogs. Administered intravenously.; format: functional, Canis lupus familiaris; method in brief: as §1
# [4] = system: Canis familiaris; experiment: Compound was evaluated for ouabain-induced arrhythmia in anesthetized adult male mongrel dogs. Both ouabain and compound are administered intravenously; NA = inactive up to 30 mg/kg; format: functional, organism-based; parameters: dose 30 mg/kg; details: Canis lupus familiaris; method in brief: as §1
# [5] = species: Cavia porcellus; experiment: Anticholinergic activity is assessed in guinea pig ileum at 50 uM; format: functional; details: read-out: pA2 (converted)
# Method in brief: (§2)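 Isolated guinea pig ileum contracted with methacholine. Tissue washed between increasing methacholine concentrations. A single antagonist dose was given 15 min before each methacholine concentration. Methacholine EC50 (50% of maximal response) was found per muscle with and without antagonist. pA2 = −log KB, where KB = [antagonist]/((EC50 with/EC50 without) − 1). Doses calculated as free base.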
# [6] = species: Cavia porcellus; experiment: Anticholinergic activity is assessed in guinea pig ileum at 30 uM; format: functional, organism-based; details: read-out: pA2 (converted); method in brief: as §2
# [7] = species: Cavia porcellus; experiment: Anticholinergic activity is assessed in guinea pig ileum at 30 uM; details: read-out: pA2 (converted)
# [8] = species: Cavia porcellus; experiment: Anticholinergic activity is assessed in guinea pig ileum at 10 uM; format: functional; details: read-out: pA2 (converted); method in brief: as §2
Compound,Inhibition [1],Dose [3],further results
Cl.Cl.O=C(Nc1cc(CN2CCCC2)c(O)c(CN2CCCC2)c1)c1ccc(Cl)cc1Cl,11%,–,DOSE [2]: Not effective
Cl.Cl.O=C(NCc1cc(CN2CCCC2)c(O)c(CN2CCCC2)c1)c1ccc(Cl)cc1,56%,3.7 mg/kg,–
O=C(Nc1cc(CN2CCCC2)c(O)c(CN2CCCC2)c1)c1ccc(C(F)(F)F)cc1,42%,5.3 mg/kg,–
O=C(Nc1cc(CN2CCCC2)c(O)c(CN2CCCC2)c1)c1ccc(Cl)cc1,49%,1.5 mg/kg,–
COc1cc(C(=O)Nc2cc(CN3CCCC3)c(O)c(CN3CCCC3)c2)cc(OC)c1OC.Cl.Cl,6%,–,DOSE [4]: inactive
COc1ccc(C(=O)Nc2cc(CN3CCCC3)c(O)c(CN3CCCC3)c2)cc1,24%,7.3 mg/kg,–
Cc1cccc(C)c1C(=O)Nc1cc(CN2CCCC2)c(O)c(CN2CCCC2)c1.Cl.Cl,15%,3.2 mg/kg,Kb [5]: 5.5 µM
O=C(Nc1cc(CN2CCCC2)c(O)c(CN2CCCC2)c1)c1cc(Br)sc1Br,–,4.3 mg/kg,–
Cl.Cl.O=C(NCc1cc(CN2CCCC2)c(O)c(CN2CCCC2)c1)c1cccc(C(F)(F)F)c1,72%,5.5 mg/kg,–
Cc1ccccc1C(=O)Nc1cc(CN2CCCC2)c(O)c(CN2CCCC2)c1.Cl.Cl,9%,2.7 mg/kg,Kb [6]: 19.5 µM
Cl.Cl.O=C(Nc1cc(CN2CCCC2)c(O)c(CN2CCCC2)c1)c1ccccc1C(F)(F)F,0%,6.5 mg/kg,Kb [5]: 17.4 µM
O=C(Nc1cc(CN2CCCC2)c(O)c(CN2CCCC2)c1)c1ccccc1Cl,0%,5 mg/kg,Kb [5]: 7.59 µM
Cc1ccc(C(=O)Nc2cc(CN3CCCC3)c(O)c(CN3CCCC3)c2)cc1,22%,3 mg/kg,–
O=C(Cc1cccs1)Nc1cc(CN2CCCC2)c(O)c(CN2CCCC2)c1,13%,–,DOSE [2]: Not effective
CCN(CC)CCNC(=O)c1ccc(N)cc1 [PROCAINAMIDE],0%,29 mg/kg,–
O=C(Nc1cc(CN2CCCC2)c(O)c(CN2CCCC2)c1)c1ccccc1,30%,3.4 mg/kg,Kb [7]: 10 µM
Oc1c(CN2CCCC2)cc(Nc2ncnc3ccccc23)cc1CN1CCCC1 [CHANGROLIN],43%,5.5 mg/kg,–

Compound,Inhibition [1],Dose [3],further results
COc1ccccc1C(=O)Nc1cc(CN2CCCC2)c(O)c(CN2CCCC2)c1.Cl.Cl,31%,3 mg/kg,–
O=C(NCc1cc(CN2CCCC2)c(O)c(CN2CCCC2)c1)c1ccccc1,34%,3 mg/kg,–
Cl.Cl.O=C(NCc1cc(CN2CCCC2)c(O)c(CN2CCCC2)c1)c1ccc(C(F)(F)F)cc1,50%,4.5 mg/kg,–
Cl.O=C(Nc1cc(CN2CCCC2)c(O)c(CN2CCCC2)c1)c1cccc(C(F)(F)F)c1,62%,2.3 mg/kg,–
O=C(Nc1cc(CN2CCCC2)c(O)c(CN2CCCC2)c1)c1ccc([N+](=O)[O-])cc1,24%,11 mg/kg,–
Cl.Cl.O=C(Nc1cc(CN2CCCC2)c(O)c(CN2CCCC2)c1)c1cccc(Cl)c1,37%,3.8 mg/kg,–
Cc1cccc(C(=O)Nc2cc(CN3CCCC3)c(O)c(CN3CCCC3)c2)c1.Cl.Cl,32%,5.2 mg/kg,–
Cl.Cl.O=C(NCc1cc(CN2CCCC2)c(O)c(CN2CCCC2)c1)c1ccccc1Cl,19%,2.5 mg/kg,Kb [5]: 12 µM
Cl.Cl.O=C(NCc1cc(CN2CCCC2)c(O)c(CN2CCCC2)c1)c1ccccc1C(F)(F)F,8%,1.9 mg/kg,–
O=C(Nc1cc(CN2CCCC2)c(O)c(CN2CCCC2)c1)c1cccs1,44%,2 mg/kg,Kb [6]: 15.8 µM
Cl.Cl.O=C(NCc1cc(CN2CCCC2)c(O)c(CN2CCCC2)c1)c1cccc(Cl)c1,78%,9 mg/kg,–
Nc1ccc(C(=O)Nc2cc(CN3CCCC3)c(O)c(CN3CCCC3)c2)cc1,0%,4.5 mg/kg,–
Cc1ccc(C(=O)Nc2cc(CN3CCCC3)c(O)c(CN3CCCC3)c2)s1,–,4.3 mg/kg,–
C=C[C@H]1CN2CC[C@H]1C[C@@H]2[C@@H](O)c1ccnc2ccc(OC)cc12 [QUINIDINE],62%,10.5 mg/kg,Kb [8]: 1 µM
Cc1ccsc1C(=O)Nc1cc(CN2CCCC2)c(O)c(CN2CCCC2)c1,–,1.6 mg/kg,–
CC(C)N(CCC(C(N)=O)(c1ccccc1)c1ccccn1)C(C)C (stereo not given) [DISOPYRAMIDE],81%,4.4 mg/kg,Kb [7]: 0.363 µM
Cl.Cl.O=C(Nc1cc(CN2CCCC2)c(O)c(CN2CCCC2)c1)c1c(Cl)cccc1Cl,14%,4.6 mg/kg,Kb [5]: 4.68 µM
